Source: PubChem BioAssay (The Scripps Research Institute Molecular Screening Center)
An excerpt weighted towards active compounds, which were near 3.9% of everything screened.
M1 antag: antagonists of human M1 muscarinic receptor; 360,000 compounds, 1.3% hits; CHO-K1 hM1, Fluo-8 calcium fluorescence, ACh EC80 antagonist; inhibition, % at 3 µM; P11229;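 active = percent inhibition above its own plate's cutoff, namely the mean of that plate's compound wells plus 3 SD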;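 note: peak over basal fluorescence ratio during 140 s after agonist addition; 0% = ACh EC80 plus DMSO and 100% = DMSO alone without agonist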
Target sequence (P11229 whole entry, looked up): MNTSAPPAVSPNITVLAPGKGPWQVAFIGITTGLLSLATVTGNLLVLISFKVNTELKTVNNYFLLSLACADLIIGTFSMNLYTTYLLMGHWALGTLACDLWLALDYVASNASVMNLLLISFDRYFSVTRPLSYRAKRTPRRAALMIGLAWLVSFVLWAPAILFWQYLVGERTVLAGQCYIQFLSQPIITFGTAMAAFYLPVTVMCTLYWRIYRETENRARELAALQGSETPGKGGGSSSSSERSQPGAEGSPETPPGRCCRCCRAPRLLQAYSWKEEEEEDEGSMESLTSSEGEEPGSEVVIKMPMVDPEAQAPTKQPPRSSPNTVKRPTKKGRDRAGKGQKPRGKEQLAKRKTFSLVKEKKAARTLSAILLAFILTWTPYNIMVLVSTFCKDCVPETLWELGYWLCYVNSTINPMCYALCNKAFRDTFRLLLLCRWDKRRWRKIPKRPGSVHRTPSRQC
M1 PAM: human CHRM1 positive allosteric modulation; activation, % at 3 µM; AID 588819; CHO-K1 hM1, Fluo-8 calcium fluorescence, ACh EC20; 0% = ACh EC20, 100% = maximal ACh; P11229; 360,000 compounds, 0.088% hits; in the data active = activation above about 19%, passing the limit was not always enough
M1 ag: human M1 muscarinic receptor agonism; CHO-K1 hM1, Fluo-8 calcium fluorescence, agonist mode; 0% DMSO, 100% acetylcholine EC100; activation, % at 3 µM; 360,000 compounds, 0.33% hits;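 active = activation above the run's mean compound activation plus 3 SD, cut at about 16% in these data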;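 note: peak over basal fluorescence ratio within a 140 s kinetic read after compound addition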
TAAR1 antag: human TAAR1 antagonism; CHO RD-HGA16 TAAR1, Fluo-8 calcium fluorescence, antagonist; 360,000 compounds, 1.5% hits; inhibition, % at 3 µM; Q96RJ0;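 active = inhibition above a per-plate cutoff, the mean inhibition of test compounds on that plate plus 3 SD, cut at about 49% in these data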;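 note: 0% = DMSO plus EC80 beta-PEA response and 100% = DMSO alone without agonist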
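Test system: hTAAR1-expressing CHO RD-HGA16 cells, Gα16-coupled; Probe or stimulus: EC80 β-phenethylamine stimulus; Compound dosing: single nominal final test compound concentration of 3 µM; Timing: 140 s kinetic read after compound, 140 s after agonist; Signal: Fluo-8 calcium-sensitive fluorescence; Measure: % inhibition of agonist calcium response; Controls: DMSO and EC80 PEA controls.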
m5-HT2A agonist: agonists of mouse serotonin 5-HT2A receptor (HTR2A); activation, % at 7.6 µM; 360,000 compounds, 0.66% hits; CHO-K1 mHTR2A beta-arrestin complementation, luminescence; percent of 30 µM serotonin response; AID 624169;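 active = activation above a run cutoff, the mean activation of all tested compounds plus 3 SD, cut at about 14% in these data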;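 note: 0% = plate median of compound wells and 100% = 30 µM serotonin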
TAAR1 agonist: agonists of human TAAR1 | CHO RD-HGA16 TAAR1, Fluo-8 calcium fluorescence; vehicle wells 0%, saturating PEA agonist 100% | 360,000 compounds, 0.99% hits | Q96RJ0 | activation, % at 3 µM;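 active = activation above the mean activation of all test compounds in the run plus 3 SD, cut at about 38% in these data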
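System: CHO RD-HGA16 cells carrying human TAAR1 plus Gα16; Incubation: 17-24 h seeding, 75 min 37 °C dye, 30 min RT; Measured by: Fluo-8 fluorescence, 5 s baseline then 140 s kinetic read; Control set: DMSO and PEA EC100; Replication: single well for each compound.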
TAAR1 ag confirm: human TAAR1 agonism, confirmed | 2,400 compounds, 82% hits | activation, % at 3 µM | CHO RD-HGA16 TAAR1, Fluo-8 calcium fluorescence; scaled: DMSO 0%, maximal phenethylamine 100% | AID 651783 | shares compounds with TAAR1 agonist;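 active = activation above a cutoff set at the run's mean compound activation plus 3 SD, cut at about 39% in these data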
Ga16 ag counter: nonselective agonism, TAAR1 counter-screen. shares compounds with TAAR1 agonist. CHO-Ga16 parental, Fluo-8 calcium fluorescence; normalized to maximal ATP response, DMSO zero. activation, % at 3 µM. 2,400 compounds, 50% hits;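 active = activation above the run cutoff, the mean activation over all tested wells plus 3 SD, cut at about 12% in these data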;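 note: 0% = DMSO wells and 100% = maximal ATP response on the peak over basal ratio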
TAAR1 desens: human TAAR1 agonist that also desensitizes the receptor. shares compounds with TAAR1 agonist. AID 651951. CHO RD-HGA16 hTAAR1, Fluo-8 calcium, beta-PEA response inhibition. inhibition, % at 3 µM. 2,400 compounds, 46% hits;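 active = inhibition above the run cutoff, the mean inhibition of all test compounds plus 3 SD, cut at about 49% in these data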;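 note: beta-PEA stimulus applied at its EC80; loss of beta-PEA calcium signal after compound pretreatment read as receptor desensitization; 0% = DMSO with beta-PEA at EC80 and 100% = DMSO alone without agonist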
Ga16 nonsel ant: nonselective Ga16 antagonism, counter-screen. shares compounds with TAAR1 agonist. CHO-Ga16 ATP-induced calcium, Fluo-8 fluorescence. inhibition, % at 3 µM. 2,400 compounds, 39% hits;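 active = inhibition above the plate's mean compound inhibition plus 3 SD, computed per plate, cut at about 22% in these data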;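 note: 0% = EC80 ATP with DMSO and 100% = DMSO wells without ATP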
* = called active by the depositor; . = no result shown.

SMILES	M1 antag	M1 PAM	M1 ag	TAAR1 antag	m5-HT2A agonist	TAAR1 agonist	TAAR1 ag confirm	Ga16 ag counter	TAAR1 desens	Ga16 nonsel ant
Cc1cccc2cc(C#N)c(N3CCN(C)CC3)nc12	-3	1	-4	1	-6	67*	76*	1	45	6
CC(=O)/C(=N\Nc1ccc(C)cc1)Sc1nncn1C	-5	6	-6	-13	2	5	.	.	.	.
O=S1(=O)CC(N2CCCC2)CN1CCc1ccccc1 (configuration not stated)	-5	8	-1	-7	5	56*	45*	0	6	16
OC[C@@H]1CN(Cc2ccccc2)C[C@H](n2cnc3c(NCc4ccco4)ncnc32)O1	-13	0	2	8	3	6	.	.	.	.
COC(=O)c1cc(-c2ccccc2)n(CCN)c1C	11	-2	-4	29	-6	46*	51*	0	26	-1
COc1ccc(C(=O)NNC(=S)NC(=O)C(C)(C)C)cc1	29	-24	77*	98*	-4	145*	106*	90*	48	44*
O=C(N[C@H](C(=O)N1CCC[C@H]1C(=O)NCCc1ccccc1Cl)c1ccccc1)c1cccs1	.	.	.	.	.	.	.	5	.	10
COc1ccccc1CCNS(=O)(=O)CCNC(=O)c1ccc2c(c1)OCO2	-10	5	-3	40	0	74*	91*	2	73*	15
C=CCn1c(=NC(=O)c2ccccc2[N+](=O)[O-])sc2cc(S(C)(=O)=O)ccc21	1	-11	8	29	-3	9	.	.	.	.
O=C(NC1CCCCCC1)C1CCCN1S(=O)(=O)c1cccc2cccnc12 (configuration not stated)	0	0	0	10	-8	8	.	.	.	.
N#Cc1nc(-c2ccco2)oc1N1CCc2ccccc2C1	-14	9	-6	-1	-4	73*	45*	3	6	5
Cc1cccc(N/C(N)=N/c2nc(C)cc(C)n2)c1	2	-9	-2	56*	-9	58*	80*	43*	81*	53*
CCCCN(C(C)=O)c1c(CC)nc2ccc(C(=O)Nc3cccc(OCC(=O)N(C)C)c3)cn12	-17	6	0	2	4	1	.	.	.	.
OC[C@@H]1CN(CCc2ccccc2)C[C@H](n2cnc3c(NCc4ccc(F)cc4)ncnc32)O1	-17	7	-3	1	0	66*	75*	1	23	1
COc1ccccc1-n1c(SCC(N)=O)nnc1-c1ccc(S(=O)(=O)N2CCCCC2)cc1	7	-3	-11	-4	4	52*	27	9	20	24*
Cc1onc(-c2c(F)cccc2Cl)c1C(=O)Nc1cc2cc([N+](=O)[O-])ccc2oc1=O	7	-8	-7	-20	-6	-2	.	.	.	.
O=C(NCCc1ccccc1Cl)[C@@H]1CCCN1C(=O)[C@H](Cc1cccnc1)NC(=O)N1CCOCC1	.	.	.	11	.	49*	77*	0	46	5
O=C(N[C@@H](Cc1cccnc1)C(=O)N1CCC[C@H]1C(=O)NCCc1ccccc1Cl)c1cccs1	.	.	.	48	.	48*	82*	4	84*	4
O=C(NCCN1CCC(n2c(=O)[nH]c3cc(Cl)ccc32)CC1)c1ccc(F)cc1	.	.	.	11	.	5	.	.	.	.
N=C1N(/N=C/c2ccccc2)C(=Nc2ccccc2)C(=S)N1c1ccccc1	16	-15	-7	12	-4	46*	4	-1	26	14
Cc1nc(-c2ccc(C(=O)Nc3cccc(F)c3)cc2)cs1	-1	3	-3	7	-4	6	.	.	.	.
CCOC(=O)C(NCCc1ccccc1F)(NC(C)=O)C(F)(F)F (configuration not stated)	-14	8	-5	51*	-1	72*	101*	1	88*	0
Cc1cc(N/N=C/c2ccccc2)nc(NCc2ccccc2)n1	-5	-2	-8	28	-10	51*	63*	17*	39	18
Cc1cc2nc(C)n(CCCNC(=O)Nc3cccc4ccccc34)c2cc1C	28	-13	-3	22	0	12	.	.	.	.
CC(/C=N/NC(=O)c1nnn(-c2nonc2N)c1CN1CCCCC1)c1ccccc1 (configuration not stated)	-7	2	-6	-21	-8	-1	.	.	.	.
SMILES	M1 antag	M1 PAM	M1 ag	TAAR1 antag	m5-HT2A agonist	TAAR1 agonist	TAAR1 ag confirm	Ga16 ag counter	TAAR1 desens	Ga16 nonsel ant
OC(c1ccccc1)(c1ccccc1)C1CCN(CCCOc2cccc(Cl)c2)CC1	.	.	.	50*	.	39*	42*	27*	48	49*
COCc1ccc(C(=O)NC2CCCc3c2cnn3-c2ccc(C)c(C)c2)o1 (configuration not stated)	6	-5	0	1	-3	0	.	.	.	.
COc1cc(C=NN=c2sc3ccccc3n2C)ccc1OCCO	.	.	.	9	.	7	.	.	.	.
Clc1ccc(/C=N/Nc2ncnc3ccccc23)cc1Cl	8	1	-1	14	0	45*	19	13*	14	-2
O=C(NCCc1ccccc1Cl)[C@@H]1CCCN1C(=O)[C@@H](NC(=O)N1CCOCC1)C1CCCCC1	.	.	.	35	.	57*	74*	2	80*	6
O=C(O)CCC(=O)Nc1cc(C(F)(F)F)cc(C(F)(F)F)c1	-8	5	-3	-8	-5	3	.	.	.	.
O=C(Cc1ccc(NC(=O)C2CCN(C(=O)C3CCC3)CC2)cc1)Nc1ccc(C(=O)N2CCOCC2)cc1	-3	0	-4	-7	3	1	.	.	.	.
O=C1S/C(=C/c2ccc(N3CCOCC3)o2)C(=O)N1Cc1ccc(F)cc1	-1	6	1	5	-1	14	.	.	.	.
O=C(Nc1ccc(F)cc1)Nc1cccnc1	-13	19	2	-4	-6	64*	81*	6	48	5
O=C(Nc1ccc(C(F)(F)F)cc1)C1=NN(C2CCS(=O)(=O)C2)C(=O)CC1 (configuration not stated)	-4	12	0	-1	0	5	.	.	.	.
